Series [1] relates to Actinomyces viscosus. The experiment in a line: Compound was tested for it's inhibitory activity against Actinomyces viscosus M100-2000. In kind it is functional, organism-based.
Series [2] concerns Actinomyces viscosus. As to the kind of experiment: Minimum inhibitory concentration against Actinomyces viscosus. The class given is functional. A digest of the protocol:
(§1)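 Tube dilution in trypticase soy broth, threefold dilutions from 1000 to 0.1 μg/mL. Stocks were 1 mg/100 μL in EtOH or Me₂SO. The inoculum was 50 μL of 10⁸ cfu/mL log-phase A. viscosus M100-2000, incubated aerobically at 37 °C. MIC was read visually at 24 h.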

In series [3] the test system is Streptococcus mutans. As to the kind of experiment: The compound was tested for it's inhibitory activity against Streptococcus mutans. In kind it is functional, organism-based.
The subject of series [4] is Streptococcus mutans. The experiment in a line: Maximum percentage inhibition against Streptococcus mutans at a concentration of 0.2% w/v. The class given is functional. The essentials: (§2)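 Bovine enamel slabs (4 × 8 mm) were autoclaved in PBS pH 7.5, coated with human saliva (1 h, 37 °C), dipped in drug solution at the stated w/v for 2 min, then rinsed. They were incubated 24 h at 37 °C in 1% sucrose-supplemented medium inoculated with the plaque-forming organism. Tooth-adherent, glass-adherent and nonadherent fractions were read by OD540. Water-dipped slabs served as controls. Run in triplicate.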

The test system of series [5] is Actinomyces viscosus. As to the kind of experiment: Maximum percentage inhibition against Actinomyces viscosus M-100-2000 at a concentration of 0.2% w/v.
Series [6] deals with Actinomyces viscosus. As to the kind of experiment: Compound was tested against Actinomyces viscosus. In kind it is functional.
Series [7] is described as follows: Dissociation constant of the compound. The class given is physicochemical. The essentials:
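Spectroscopic pKa in 0.01 M phosphate buffers without cosolvent, below 10⁻⁴ M. Only pH values giving >60% ionization were used. The analytical wavelength was the longest λmax at pH 12 (260–370 nm). The value is the average of triplicate determinations.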

Series [8] is described as follows: Partition coefficient (logP). To be noted: octanol/water. In kind it is physicochemical. The essentials:
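log P calculated, not measured: 3.27 for salicylanilide plus π of the 4'-substituent plus π of R' (phenolic hydrophobicity substituent constants).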

A short description of series [9]: Partition coefficient (logD). In kind it is physicochemical. To be noted: octanol/water. A digest of the protocol: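 logD calculated at pH 7.2 as log D = log P + log[1/(1 + 10^(pH−pKa))], using the calculated log P and spectroscopic pKa.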
Series [10] has as its system Actinomyces viscosus. The experiment in a line: Minimum inhibitory concentration against Actinomyces viscosus M100-2000; NE is Not Effective. The class given is functional, organism-based. A digest of the protocol:
as §1

The subject of series [11] is Actinomyces viscosus. As to the kind of experiment: Maximum percentage inhibition against Actinomyces viscosus 6715-13WT at a concentration of 0.1% w/v. To be noted: in the assay text read “M-100-2000” for “6715-13WT”. The class given is functional. The essentials:
as §2

Series [12] has as its system Streptococcus mutans. As to the kind of experiment: Maximum percentage inhibition against Streptococcus mutans at a concentration of 0.1% w/v. In kind it is functional. A digest of the protocol:
as §2

In brackets after ≈: the same amount, converted by molar mass. Activity calls are given as the source filed them. The rule behind the calls is not given here.

As to `O=C(Nc1ccc(Br)cc1)c1cc(Br)cc(Br)c1O` [TRIBROMSALAN], the results for the IC50 in [1] and in series [3] were 880 µM and 1200 µM, respectively. Moreover, the minimal inhibitory concentration (MIC) (as a rule, the least concentration at which growth counts as inhibited) in series [2] came out at 0.5 µg/mL (≈ 1.11 µM). Besides, the inhibition – broadly, the share of the control response that was lost under treatment – at 0.2 % strength in series [4] was 46%; in series [5], 53%.

In the case of `CCCCCCCCCCS(=O)(=O)c1ccc(O)c(C(=O)Nc2ccc(Br)cc2)c1`, the MIC in series [2] is 0.5 µg/mL (≈ 1.01 µM). Besides, the “Log 1/MIC” value in series [6] was found to be 6. Moreover, in series [7], the pKa (in general, the negative logarithm of the acid dissociation constant) turned out to be 5.2. Besides, the logP (as a rule, a log measure of how a compound divides between an organic and an aqueous phase) in series [8] was 7.36. Also, the logD (in general, the decadic logarithm of the distribution of all forms, ionised or not, between an organic phase and buffer at a given pH) in [9] was found to be 5.36.

Take `CCCCCCCCCCCCS(=O)(=O)c1ccc(O)c(C(=O)Nc2ccc(Br)cc2)c1`: the MIC in series [2] came to 0.5 µg/mL (≈ 0.953 µM). The “Log 1/MIC” value in [6] was 6.02. This molecule registered a pKa in [7] of 5.2. This molecule came in with a logP in series [8] of 8.44. The molecule also returned a logD in [9] of 6.49.

On to `CCCCCCCCCCCCS(=O)(=O)c1ccc(O)c(C(=O)Nc2ccc(C#N)cc2)c1`, for which, in series [2], the MIC turned out to be 1 µg/mL (≈ 2.12 µM).

`CCCCCCCCCCS(=O)(=O)c1ccc(O)c(C(=O)Nc2ccc(C(F)(F)F)cc2)c1`: the IC50 – broadly, the point on the concentration scale where inhibition reaches its midpoint – was found to be 90 µM in series [1] and 1900 µM in series [3]. In [2], this molecule returned an MIC of 0.1 µg/mL (≈ 0.206 µM). For the same molecule, in series [6], the “Log 1/MIC” value stood at 6.69. This molecule showed a pKa in series [7] of 6.2. Also, the logP in [8] is 7.38. In addition, the logD in series [9] was 6.34. In addition, the inhibition at 0.2 % strength in series [4] was determined as 76%; in [5] it was 95%.

The molecule `CCCCCCCCCCCCS(=O)(=O)c1ccc(O)c(C(=O)Nc2cccc(C(F)(F)F)c2)c1` had an MIC in series [2] of 0.1 µg/mL (≈ 0.195 µM).

Regarding `CCCCCCCCS(=O)(=O)c1ccc(O)c(C(=O)Nc2ccc(C(F)(F)F)cc2)c1`, the lowest concentration to inhibit growth in series [2] (MIC) was 0.5 µg/mL (≈ 1.09 µM). Moreover, the “Log 1/MIC” value in series [6] is recorded as 5.96. In series [7], this molecule had a pKa of 6.2. Further, the logP in series [8] turned out to be 6.3. This molecule also gave a logD in series [9] of 5.26.

Turning to `CCCCCCCCCCCCCCS(=O)(=O)c1ccc(O)c(C(=O)Nc2ccc(C(F)(F)F)cc2)c1`, in [10], the MIC entry is “inactive”.

`CCCCCCCCCCCCS(=O)(=O)c1ccc(O)c(C(=O)Nc2ccc(C(F)(F)F)cc2)c1`: the MIC in series [2] came out at 0.05 µg/mL (≈ 0.0973 µM). Also, the Log 1/MIC in [6] is 7.01. Further, the pKa in [7] was 6.2. Besides, the logP in [8] stood at 8.46. The logD in [9] is 7.42.

Molecule `CS(=O)(=O)c1ccc(O)c(C(=O)Nc2ccccc2)c1` yielded an MIC in [2] of at least 1000 µg/mL.

On to `CCCCCCCCCCS(=O)(=O)c1ccc(O)c(C(=O)Nc2cccc(C(F)(F)F)c2)c1`, for which the IC50 was found to be 680 µM in series [1] and 2300 µM in [3]. Moreover, the inhibition at 0.1 % strength in [11] amounted to 83%; in series [12], 47%. Also, it took 0.5 µg/mL (≈ 1.03 µM) to inhibit growth in [2] (MIC).

In the case of `CCCCCCS(=O)(=O)c1ccc(O)c(C(=O)Nc2ccc(Br)cc2)c1`, the MIC in [2] came out at 5 µg/mL (≈ 11.4 µM). Besides, in series [6], the “Log 1/MIC” value was 4.94. The molecule further came in with a pKa in series [7] of 5.2. This molecule also came in with a logP in series [8] of 5.2. Also, in [9], the logD stood at 3.2.

Regarding `CCCCCCCCCCS(=O)(=O)c1ccc(O)c(C(=O)Nc2ccc([N+](=O)[O-])cc2)c1`, the IC50 in series [1] came to 230 µM; in [3], 190 µM. In series [2], it took 0.5 µg/mL (≈ 1.08 µM) to inhibit growth (MIC). The results for the inhibition at 0.2 % strength in series [4] and in series [5] were 80% and 93%, respectively.

Take `CS(=O)(=O)c1ccc(O)c(C(=O)Nc2ccc(Br)cc2)c1`: the MIC in series [2] was at least 1000 µg/mL.

In the case of `CCCCCCS(=O)(=O)c1ccc(O)c(C(=O)Nc2ccc(C(F)(F)F)cc2)c1`, in series [2], the MIC was 5 µg/mL (≈ 11.6 µM). Moreover, the “Log 1/MIC” value in series [6] amounted to 4.94. For the same molecule, the pKa in [7] was 6.2. In [8], this molecule showed a logP of 5.22. In series [9], this molecule came in with a logD of 4.18.

As for `CCCCCCCCCCCCCCS(=O)(=O)c1ccc(O)c(C(=O)Nc2cccc(C(F)(F)F)c2)c1`, in series [10], the MIC result was “inactive”.

Consider `CCCCCCCCS(=O)(=O)c1ccc(O)c(C(=O)Nc2ccc([N+](=O)[O-])cc2)c1`, for which the MIC in series [2] is 1 µg/mL (≈ 2.3 µM).

Take `CCCCCCCCCCCCCCS(=O)(=O)c1ccc(O)c(C(=O)Nc2ccc([N+](=O)[O-])cc2)c1`: it took 0.5 µg/mL (≈ 0.964 µM) to inhibit growth in series [2] (MIC).

In the case of `CCCCCCCCCCCCS(=O)(=O)c1ccc(O)c(C(=O)Nc2ccc([N+](=O)[O-])cc2)c1`, the MIC in series [2] came out at 0.5 µg/mL (≈ 1.02 µM).

`CS(=O)(=O)c1ccc(O)c(C(=O)Nc2ccc(C(F)(F)F)cc2)c1` came in with an MIC in series [2] of 1000 µg/mL (≈ 2780 µM). For the same molecule, the “Log 1/MIC” value in series [6] is recorded as 2.56. The pKa in series [7] came to 6.2. In series [8], the logP was determined as 2.52. The molecule also had a logD in series [9] of 1.48.

In series [2], `CCCCS(=O)(=O)c1ccc(O)c(C(=O)Nc2ccc(C(F)(F)F)cc2)c1` returned an MIC of 20 µg/mL (≈ 49.8 µM). Also, in series [6], the “Log 1/MIC” value worked out at 4.31. For the same molecule, in series [7], the pKa is 6.2. The molecule also showed a log partition coefficient (logP) in [8] of 4.14. Moreover, in [9], the logD amounted to 3.1.

For the molecule `CCCCCCCCCCCCS(=O)(=O)c1ccc(O)c(C(=O)Nc2ccc(OC)cc2)c1`, it took 1000 µg/mL (≈ 2100 µM) to inhibit growth in series [2] (MIC).

In series [2], `CCCCS(=O)(=O)c1ccc(O)c(C(=O)Nc2ccc(Br)cc2)c1` displayed an MIC of 20 µg/mL (≈ 48.5 µM). Besides, the “Log 1/MIC” value in series [6] is given as 4.31. For the same molecule, in [7], the pKa was found to be 5.2. In series [8], the logP came to 4.12. In series [9], the logD turned out to be 2.48.

For the origin of these results see ChEMBL document CHEMBL1123206, “5-(Alkylsulfonyl)salicylanilides as potential dental antiplaque agents” (J Med Chem, 1986).
